Measured values from ChEMBL document CHEMBL2074468, “Identification of multispecific organic anion transporter 2 expressed predominantly in the liver” (FEBS Lett, 1998).

Key:
[1] = biological target: T1, Solute carrier family 22 member 7 (Rattus norvegicus, UniProt Q5RLM2); assay: TP_TRANSPORTER: inhibition of Salicylate uptake (salicylate: 1 uM, ICG: 1000 uM) in Xenopus laevis oocytes; assay type: functional, cell-based; details: oocyte
T1 sequence (Q5RLM2 whole entry): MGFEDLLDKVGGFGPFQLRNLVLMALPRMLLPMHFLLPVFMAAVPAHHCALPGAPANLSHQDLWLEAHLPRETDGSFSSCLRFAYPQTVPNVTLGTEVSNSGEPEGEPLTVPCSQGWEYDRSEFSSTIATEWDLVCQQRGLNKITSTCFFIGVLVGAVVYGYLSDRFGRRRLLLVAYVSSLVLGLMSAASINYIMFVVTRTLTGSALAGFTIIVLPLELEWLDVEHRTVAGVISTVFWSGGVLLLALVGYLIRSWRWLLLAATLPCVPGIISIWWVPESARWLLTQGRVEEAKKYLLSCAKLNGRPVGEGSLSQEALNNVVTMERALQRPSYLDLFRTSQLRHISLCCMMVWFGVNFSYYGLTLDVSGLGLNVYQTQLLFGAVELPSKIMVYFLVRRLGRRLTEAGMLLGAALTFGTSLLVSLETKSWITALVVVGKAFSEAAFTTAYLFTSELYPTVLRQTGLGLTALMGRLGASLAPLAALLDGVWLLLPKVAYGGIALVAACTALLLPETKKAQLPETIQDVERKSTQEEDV
Procedure, shortened: (§1)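 Rat liver NLT/OAT2 (L5) cRNA (10 ng capped) was injected into defolliculated oocytes, which were kept 2–3 days at 18°C in gentamicin Barth's, pH 7.4. Uptake of 1 μM [14C]salicylate was measured in ND96 (pH 7.4) at room temperature, with or without inhibitor (1 mM; BSP 250 μM). Results are % of L5-mediated uptake without inhibitor, mean±S.E.M., n=5–8 oocytes.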

[2] = biological target: T1, Solute carrier family 22 member 7; assay: (§2) TP_TRANSPORTER: uptake in Xenopus laevis oocytes; assay type: functional, cell-based; details: oocyte
Procedure, shortened: (§3)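 Oocytes were injected with 10 ng capped L5 cRNA or left as controls, then held 2–3 days at 18°C. Radiolabeled substrates ([14C]α-ketoglutarate 7 μM, [3H]PGE2 6 nM, [3H]methotrexate 1 μM, [14C]acetylsalicylate 20 μM, [14C]PAH 20 μM) were taken up for 1 h in ND96, pH 7.4, at room temperature. Mean±S.E.M., n=5–8.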

[3] = biological target: T1, Solute carrier family 22 member 7; assay: TP_TRANSPORTER: inhibition of Salicylate uptake (salicylate: 1 uM, BSP: 250 uM) in Xenopus laevis oocytes; assay type: functional, cell-based; details: oocyte; procedure, shortened: as §1
[4] = biological target: T1, Solute carrier family 22 member 7; assay: TP_TRANSPORTER: inhibition of Salicylate uptake (salicylate: 1 uM, Cefoperazone: 1000 uM) in Xenopus laevis oocytes; assay type: functional, cell-based; details: oocyte; procedure, shortened: as §1
[5] = biological target: T1, Solute carrier family 22 member 7; assay: TP_TRANSPORTER: inhibition of Salicylate uptake (salicylate: 1 uM, Rifampicin: 1000 uM) in Xenopus laevis oocytes; assay type: functional, cell-based; details: oocyte; procedure, shortened: as §1
[6] = biological target: T1, Solute carrier family 22 member 7; assay: TP_TRANSPORTER: inhibition of Salicylate uptake (salicylate: 1 uM, Enalapril: 1000 uM) in Xenopus laevis oocytes; assay type: functional, cell-based; details: oocyte; procedure, shortened: as §1
[7] = substrate: O=C(O)CCC(=O)C(=O)O; assay: as §2; assay type: functional, cell-based, Oocyte; procedure, shortened: as §3
[8] = substrate: O=C(O)c1ccccc1O; assay: cells, lysate or membranes named

With `CC1(C)C(/C=C/C=C/C=C/C=C2/N(CCCCS(=O)(=O)[O-])c3ccc4ccccc4c3C2(C)C)=[N+](CCCCS(=O)(=O)[O-])c2ccc3ccccc3c21.[Na+]` [INDOCYANINE GREEN] the Activity [1] was “inhibitor [(at a rough estimate) 10 % of control]”.

`CC(=O)Oc1ccccc1C(=O)O` [ASPIRIN] was tested, and the Activity [2] was “substrate [+]”.

With `CN(Cc1cnc2nc(N)nc(N)c2n1)c1ccc(C(=O)N[C@@H](CCC(=O)O)C(=O)O)cc1` [METHOTREXATE] the Activity [2] was “substrate [+]”.

With `O=C1OC(c2ccc(O)c(S(=O)(=O)[O-])c2)(c2ccc(O)c(S(=O)(=O)[O-])c2)c2c(Br)c(Br)c(Br)c(Br)c21.[Na+].[Na+]` [SULFOBROMOPHTHALEIN SODIUM] the Activity [3] was “inhibitor [(at a rough estimate) <5 % of control]”.

With `CCN1CCN(C(=O)N[C@@H](C(=O)N[C@@H]2C(=O)N3C(C(=O)O)=C(CSc4nnnn4C)CS[C@H]23)c2ccc(O)cc2)C(=O)C1=O` [CEFOPERAZONE] the Activity [4] was “inhibitor [(at a rough estimate) 15 % of control]”.

`Nc1ccc(C(=O)NCC(=O)O)cc1` [AMINOHIPPURIC ACID] was tested, and the Activity [2] was “substrate [+]”.

In the case of `CCCCC[C@H](O)/C=C/[C@H]1[C@H](O)CC(=O)[C@@H]1C/C=C\CCCC(=O)O` [DINOPROSTONE], the Activity [2] is reported as “substrate [+]”.

In the case of `CO[C@H]1/C=C/O[C@@]2(C)Oc3c(C)c(O)c4c(O)c(c(/C=N/N5CCN(C)CC5)c(O)c4c3C2=O)NC(=O)/C(C)=C\C=C\[C@H](C)[C@H](O)[C@@H](C)[C@@H](O)[C@@H](C)[C@H](OC(C)=O)[C@@H]1C` [RIFAMPIN], the Activity [5] is reported as “inhibitor [(at a rough estimate) 15 % of control]”.

With `CC[N+](CC)(CC)CC` [TETRYLAMMONIUM] the Activity [2] was “is not a substrate [-]”.

In the case of `CCOC(=O)[C@H](CCc1ccccc1)N[C@@H](C)C(=O)N1CCC[C@H]1C(=O)O`, the Activity [6] is reported as “inhibitor [(at a rough estimate) 80 % of control]”.

B1: Solute carrier family 22 member 7 (Rattus norvegicus) (protein)
chain: T1 sequence (Q5RLM2 whole entry)
In the case of B1, the Km [7] is reported as 17.8 µM and the Km [8] is reported as 88.8 µM.
